This is an account of results in ChEMBL document CHEMBL4819003, “Optimization of novel oxidative DIMs as Nur77 modulators of the Nur77-Bcl-2 apoptotic pathway” (Eur J Med Chem, 2021).

Calls of active or inactive are those of the source. The rule behind the calls is not given here.

Series [1] concerns the target T1, Nuclear receptor subfamily 4immunitygroup A member 1 (Homo sapiens, UniProt P22736). As to the kind of experiment: Modulation of GFP-Nur77-LBD (unknown origin) transfected in human HEK293T cells co-transfected with Flag-tagged Bcl2 assessed as interaction of Nur77 with Bcl2 in mitochondria at 0.5 uM measured after 2 hrs by confocal microscopy. To be noted: filed as modulator. The essentials:
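HEK293T cells were lipofectamine-cotransfected with Flag-Bcl-2 and GFP-Nur77 or GFP-Nur77-LBD, then given 0.5 μM compound for 2 h. Cells were fixed in 4% paraformaldehyde, permeabilised with 0.1% Triton X-100, blocked in 1% BSA and stained with anti-Flag plus DAPI. Mitochondrial colocalisation with Bcl-2 was read by confocal microscopy.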

Series [2] is described as follows: Selectivity index, ratio of IC50 for human NCM460 cells to IC50 for human HCT-116 cells. It is filed as toxicity. Conditions: NCM460 cells versus HCT-116 cells, read-out: Ratio IC50.
The nature of series [3]: Cmax in male/female Sprague-Dawley rat at 0.5 mg/kg, iv measured for 36 hrs by LC-MS/MS analysis. The series is classed as ADME, organism-based. On the set-up: route intravenous, dose 0.5 mg/kg, time 36 hrs. Conditions: both, in vivo.
The nature of series [4]: MRT(0 to t) in male/female Sprague-Dawley rat at 5 mg/kg, po measured for 36 hrs by LC-MS/MS analysis. Conditions: both, in vivo. The series is classed as ADME, organism-based. The essentials: (§1)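 Sprague-Dawley rats (200–220 g), four per route group (2 male, 2 female), given 0.5 mg/kg IV or 5 mg/kg orally in DMSO/T-80/H2O (1:5:94). Heparinized blood was sampled at 5 min–36 h after IV and at 0.5, 1, 3, 4, 6, 8, 10, 12, 24 and 36 h after oral dosing. Plasma was methanol (2% HCl)-precipitated with carbamazepine internal standard and quantified by LC-MS/MS. Parameters reported as mean ± SD.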

A short description of series [5]: Oral bioavailability in male/female Sprague-Dawley rat at 5 mg/kg measured for 36 hrs by LC-MS/MS analysis. It is filed as ADME, organism-based. Conditions: both, in vivo. The essentials:
as §1

For another series, the system named is SW-620. As to the kind of experiment: Induction of apoptosis in human SW-620 cells assessed as viable cells at 0.5 uM measured after 6 hrs by Annexin V-FITC/PI staining based flow cytometry method (reference value: 98.37%). Conditions: read-out: Activity. It is filed as functional. The essentials:
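Cells seeded at 1×10^6 per well and treated with 0.5 µM for 6 h. Floating and adherent cells pooled, stained with Annexin V-FITC for 10 min and propidium iodide for 5 min, then analysed immediately by flow cytometry in FITC and PC5.5 channels. Mean ± SD, n = 3.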
A general note: In flow cytometry, cells or beads pass a laser one at a time.

Series [6] is described as follows: Cmax in male/female Sprague-Dawley rat at 5 mg/kg, po measured for 36 hrs by LC-MS/MS analysis. On the set-up: route oral, time 36 hrs, dose 5 mg/kg. Conditions: both, in vivo. It is filed as ADME, organism-based.
A further series concerns MDA-MB-231. As to the kind of experiment: Induction of apoptosis in human MDA-MB-231 cells assessed as PARP cleavage at 0.5 uM measured after 6 hrs by western blot assay. The series is classed as functional, cell-based. The essentials: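 Cells exposed to 0.5 µM for 6 h. Lysates resolved by SDS-PAGE and blotted to PVDF, blocked in 5% milk/TBST, probed with primary antibodies at 1:1000, ECL detection. Apoptosis scored as the densitometric ratio of cleaved PARP band to intact PARP band; mean ± SD, n = 3.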
Background: In western blotting, separated proteins are transferred to a membrane and probed.

Series [7] can be described thus: Volume of distribution at steady state in male/female Sprague-Dawley rat at 0.5 mg/kg, iv measured for 36 hrs by LC-MS/MS analysis. To be noted: in vivo. It is filed as ADME, organism-based. The essentials:
as §1

Another series concerns MEF. As to the kind of experiment: Induction of apoptosis in mouse MEF cells lacking Nur77 assessed as PARP cleavage at 0.5 uM measured after 6 hrs by western blot assay. It is filed as functional, cell-based. The essentials:
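Wild-type, Nur77−/− or Bcl-2−/− mouse embryonic fibroblasts grown in DMEM with 10% FBS and treated with 0.5 µM for 6 h. PARP cleavage detected by western blot, primary antibodies at 1:1000, ECL.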

Series [8] in a line: Selectivity index, ratio of IC50 for human MCF-10A cells to IC50 for human BT-549 cells.
The target in series [9] is T1, Nuclear receptor subfamily 4immunitygroup A member 1. As to the kind of experiment: Modulation of Myc-Nur77 (unknown origin) transfected in human HEK293T cells assessed as induction of Myc-Nur77 mitochondrial targeting by measuring increase in Myc-Nur77 accumulation in mitochondria at 0.5 uM measured after 2 hrs by western blot analysis. Conditions: filed as modulator. The essentials:
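HEK293T cells transfected with Myc-Nur77 were exposed to 0.5 μM compound for 2 h. Cells were homogenised in sucrose Buffer D; 500 g then 5000 g spins gave a mitochondrial pellet. Whole-cell and mitochondrial fractions were western blotted for Myc-Nur77, with PARP and Tom20 as fraction-purity markers.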

A short description of series [10]: Half life in female Sprague-Dawley rat at 0.5 mg/kg, iv measured for 36 hrs by LC-MS/MS analysis. It is filed as ADME, organism-based. Conditions: in vivo.
Series [11] in a line: Oral bioavailability in male Sprague-Dawley rat at 5 mg/kg measured for 36 hrs by LC-MS/MS analysis. The series is classed as ADME, organism-based. To be noted: in vivo. The essentials: (§2)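 Sprague-Dawley rats (200–220 g), three males and three females per route group. Dosed 5 mg/kg orally or 0.5 mg/kg IV as a solution in DMSO/T-80/H2O (1:5:94 by volume). Heparinized blood was drawn from 5 min to 36 h after IV and 1–36 h after oral dosing. Plasma was protein-precipitated with methanol (2% HCl) plus carbamazepine internal standard and assayed by LC-MS/MS. Parameters were taken from concentration-time data; n = 3 per sex, mean ± SD.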

A short description of series [12]: AUC (0 to t) in female Sprague-Dawley rat at 5 mg/kg, po measured for 36 hrs by LC-MS/MS analysis. The series is classed as ADME, organism-based. The arrangement: dose 5 mg/kg, time 36 hrs. To be noted: in vivo. The essentials:
(§3)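 Sprague-Dawley rats (200–220 g), three per sex per route, were dosed at 0.5 mg/kg IV or 5 mg/kg PO in DMSO/Tween-80/water (1:5:94). Heparinized blood was drawn from 5 min to 36 h after IV dosing and from 1 h to 36 h after oral dosing. Plasma was deproteinized with methanol (2% HCl) plus carbamazepine internal standard, measured by LC-MS/MS, and reported as mean ± SD.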

A short description of series [13]: Cmax in male Sprague-Dawley rat at 0.5 mg/kg, iv measured for 36 hrs by LC-MS/MS analysis. The series is classed as ADME, organism-based. On the set-up: route intravenous, dose 0.5 mg/kg, time 36 hrs. Conditions: in vivo.
The nature of series [14]: AUC (0 to t) in male Sprague-Dawley rat at 0.5 mg/kg, iv measured for 36 hrs by LC-MS/MS analysis. The series is classed as ADME, organism-based. The arrangement: time 36 hrs, dose 0.5 mg/kg. To be noted: in vivo. The essentials:
as §3

Series [15] in a line: Cmax in female Sprague-Dawley rat at 0.5 mg/kg, iv measured for 36 hrs by LC-MS/MS analysis. The series is classed as ADME, organism-based. On the set-up: route intravenous, time 36 hrs, dose 0.5 mg/kg. To be noted: in vivo.
A short description of series [16]: Cmax in male Sprague-Dawley rat at 5 mg/kg, po measured for 36 hrs by LC-MS/MS analysis. Conditions: in vivo. It is filed as ADME, organism-based. The arrangement: route oral, time 36 hrs, dose 5 mg/kg.
Series [17] is described as follows: AUC (0 to t) in female Sprague-Dawley rat at 0.5 mg/kg, iv measured for 36 hrs by LC-MS/MS analysis. The series is classed as ADME, organism-based. On the set-up: dose 0.5 mg/kg, time 36 hrs. Conditions: in vivo. The essentials: as §3
Series [18] in a line: Cmax in female Sprague-Dawley rat at 5 mg/kg, po measured for 36 hrs by LC-MS/MS analysis. The series is classed as ADME, organism-based. On the set-up: route oral, time 36 hrs, dose 5 mg/kg. To be noted: in vivo.
Series [19] is described as follows: Tmax in male Sprague-Dawley rat at 5 mg/kg, po measured for 36 hrs by LC-MS/MS analysis. The series is classed as ADME, organism-based. To be noted: in vivo. The essentials: as §2
Series [20] can be described thus: Volume of distribution at steady state in female Sprague-Dawley rat at 0.5 mg/kg, iv measured for 36 hrs by LC-MS/MS analysis. The series is classed as ADME, organism-based. Conditions: in vivo. The essentials: as §2
The nature of series [21]: Oral bioavailability in female Sprague-Dawley rat at 5 mg/kg measured for 36 hrs by LC-MS/MS analysis. To be noted: in vivo. It is filed as ADME, organism-based. The essentials: as §2
A short description of series [22]: AUC (0 to t) in male Sprague-Dawley rat at 5 mg/kg, po measured for 36 hrs by LC-MS/MS analysis. It is filed as ADME, organism-based. The arrangement: dose 5 mg/kg, time 36 hrs. To be noted: in vivo. The essentials:
as §3

T1 sequence (P22736 whole entry, the tested form may be a part): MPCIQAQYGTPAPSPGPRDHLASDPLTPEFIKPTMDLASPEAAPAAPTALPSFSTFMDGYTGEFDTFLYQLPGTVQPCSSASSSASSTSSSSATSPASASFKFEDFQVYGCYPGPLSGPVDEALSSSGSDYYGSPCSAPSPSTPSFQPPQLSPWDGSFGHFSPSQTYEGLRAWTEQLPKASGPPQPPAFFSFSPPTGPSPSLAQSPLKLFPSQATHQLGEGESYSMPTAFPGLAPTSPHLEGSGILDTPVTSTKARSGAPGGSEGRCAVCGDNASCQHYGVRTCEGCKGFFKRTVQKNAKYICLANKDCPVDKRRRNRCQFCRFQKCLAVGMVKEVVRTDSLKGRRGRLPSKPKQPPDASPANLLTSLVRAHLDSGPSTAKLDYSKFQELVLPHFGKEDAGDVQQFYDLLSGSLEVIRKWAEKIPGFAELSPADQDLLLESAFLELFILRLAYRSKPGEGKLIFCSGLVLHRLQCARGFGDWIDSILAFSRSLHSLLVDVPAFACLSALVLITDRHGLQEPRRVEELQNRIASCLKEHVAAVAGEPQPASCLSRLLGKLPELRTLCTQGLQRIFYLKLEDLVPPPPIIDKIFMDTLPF

Turning to `CS(=O)(=O)[O-].Cn1cc([C+](c2ccc(C(F)(F)F)cc2)c2c[nH]c3ccccc23)c2ccccc21`, the result (in series [1]; in the series with MDA-MB-231; in [9]) was Active. In addition, in series [2], the selectivity ratio was determined as 50. Besides, the Cmax in series [3] was 561 ng/mL; in series [6], 57.9 ng/mL. In [4], the MRT last at 36 h was determined as 9.59 h. For the same molecule, in series [5], the bioavailability was found to be 14.6%. The viability at 0.5 µM in the series with SW-620 stood at 7.08%. Also, the Vdss in series [7] came out at 3.69 L/kg. Also, the result in the series with MEF was inactive. Further, in [8], the “Ratio IC50” value came out at 40.

In the case of `CS(=O)(=O)[O-].FC(F)(F)c1ccc([C+](c2c[nH]c3ccccc23)c2c[nH]c3ccccc23)cc1`, the half-life in [10] is 5.91 h. Besides, the results for the bioavailability in series [11] and in series [21] were 20.1% and 22.8%, respectively. For the same molecule, the AUC(0-t) at 36 h stood at 3950 ng·h/mL in series [12], 1120 ng·h/mL in series [14], 1730 ng·h/mL in series [17] and 2250 ng·h/mL in series [22]. Further, the Cmax turned out to be 880 ng/mL in series [13], 1640 ng/mL in [15], 143 ng/mL in series [16] and 203 ng/mL in series [18]. Besides, the Tmax in series [19] was 5.33 h. For the same molecule, in [20], the Vdss was determined as 2.38 L/kg.

As usually defined, the Cmax is the highest concentration seen after dosing. A word on the MRT last: it is the average time that molecules of a dose stay in the body. By bioavailability is commonly meant the share of a dose that reaches the circulation, judged against a reference dose that is usually intravenous. The term Vdss denotes a proportionality between amount in the body and measured concentration, not a real space. The term half-life denotes the time in which the quantity being followed falls by half. Usually AUC(0-t) stands for exposure summed from dosing to a finite time, without extrapolation to infinity. Read a high AUC(0-t) as more exposure. One may read the Tmax as the time at which the peak concentration occurs.
